Laboratory results taken from ChEMBL document CHEMBL3272327, “Hypocholesterolemic activity of 1,3-bis(substituted phenoxy)-2-propanones” (J Med Chem, 1976).

Tests used:
Rattus norvegicus [1] = experiment: Hypocholesterolemic activity in rat assessed as [14C]cholesterol level in liver at 10 mg/kg/day administered for 1 week measured after 22 hrs on day 7 by scintillation counting analysis (reference value: 19.80 +/- 2.93%); assay type: functional
Outline: (§1)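 Male rats were dosed orally for 1 week (10 mg/kg/day) or with 1% CMC. On day 7 they received 5 μCi [4-14C]cholesterol orally and were killed after 22 hr. Organs were homogenized (10% in water); 0.1-cc aliquots of homogenate, urine, blood or feces were digested with Protosol. Samples were counted in toluene/Triton X-100 (2:1) scintillant with 0.4% PPO and 0.01% POPOP. Results are % of dose per tissue, N = 6.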

Rattus norvegicus [2] = experiment: Hypocholesterolemic activity in rat assessed as [14C]cholesterol level in brain at 10 mg/kg/day administered for 1 week measured after 22 hrs on day 7 by scintillation counting analysis (reference value: 0.12 +/- 0.04%); assay type: functional; outline: as §1
Rattus norvegicus [3] = experiment: Effect on adrenal gland weight in rat at 10 mg/kg/day administered for 16 days measured 24 hrs after last drug dosage relative to total body weight (reference value: 0.015 +/- 0.003%); assay type: ADME, organism-based; conditions: in vivo
Rattus norvegicus [4] = experiment: Hypocholesterolemic activity in Sprague-Dawley rat assessed as serum cholesterol level at 10 mg/kg/day, po administered via intubation measured on day 10 by Liebermann-Burchard reaction (reference value: 100%); assay type: functional
Rattus norvegicus [5] = experiment: Hypocholesterolemic activity in rat assessed as serum glycerol level at 10 mg/kg/day administered for 14 days (reference value: 100 +/- 39%); assay type: functional
Rattus norvegicus [6] = experiment: Effect on spleen weight in rat at 10 mg/kg/day administered for 16 days measured 24 hrs after last drug dosage relative to total body weight (reference value: 0.55 +/- 0.12%); assay type: ADME, organism-based; conditions: in vivo
Rattus norvegicus [7] = experiment: Hypocholesterolemic activity in rat assessed as [14C]palmitic acid level in brain at 10 mg/kg/day administered for 1 week measured after 22 hrs on day 7 by scintillation counting analysis (reference value: 0.07 +/- 0.04%); assay type: functional
Outline: (§2)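 Male Sprague-Dawley rats on lab chow dosed orally once daily for 1 week at 10 mg/kg/day, suspended in 1% CMC, or given vehicle alone. On day 7, 5 μCi [1-14C]palmitic acid given orally. Killed after 22 hr; organs made into 10% water homogenates. Aliquots of 0.1 cc of homogenate, urine, blood or feces were digested and scintillation counted. Output is % of dose per tissue, N = 6.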

Rattus norvegicus [8] = experiment: Hypocholesterolemic activity in rat assessed as [14C]palmitic acid level in large intestine at 10 mg/kg/day administered for 1 week measured after 22 hrs on day 7 by scintillation counting analysis (reference value: 3.46 +/- 1.25%); assay type: functional; outline: as §2
Rattus norvegicus [9] = experiment: Hypocholesterolemic activity in rat assessed as [14C]palmitic acid level in small intestine at 10 mg/kg/day administered for 1 week measured after 22 hrs on day 7 by scintillation counting analysis (reference value: 4.43 +/- 1.43%); assay type: functional; outline: as §2
Rattus norvegicus [10] = experiment: Effect on food intake in rat at 50 mg/kg/day measured during first week (reference value: 19.1 +/- 1.7 gms); assay type: ADME, organism-based; conditions: in vivo
Outline: (§3)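 Male rats dosed orally at 1, 5, 10 or 50 mg/kg/day in 1% CMC. Average food intake in grams per rat per week measured over a 2-week period, first and second weeks reported separately. N = 8, Student's t test against the 1% CMC control.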

Rattus norvegicus [11] = experiment: Hypocholesterolemic activity in rat assessed as [14C]cholesterol level in spleen at 10 mg/kg/day administered for 1 week measured after 22 hrs on day 7 by scintillation counting analysis (reference value: 1.41 +/- 1.01%); assay type: functional; outline: as §1
Rattus norvegicus [12] = experiment: Effect on food intake in rat at 1 mg/kg/day measured during first week (reference value: 19.1 +/- 1.7 gms); assay type: ADME, organism-based; conditions: in vivo; outline: as §3
Rattus norvegicus [13] = experiment: Effect on brain weight in rat at 10 mg/kg/day administered for 16 days measured 24 hrs after last drug dosage relative to total body weight (reference value: 0.67 +/- 0.05%); assay type: ADME, organism-based; conditions: in vivo
Rattus norvegicus [14] = experiment: Effect on body weight in rat at 5 mg/kg/day administered for 16 days measured on day 7 (reference value: 173 +/- 12 gms); assay type: ADME, organism-based; conditions: in vivo, 384 h
Outline: (§4)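 Male Sprague-Dawley rats with chow and water ad libitum. Compound suspended in 1% CMC-water and given orally by intubation needle at 11:00 a.m., 1, 5, 10 or 50 mg/kg/day, for 16 days. Body weight (g) recorded on days 0, 7 and 16. N = 8.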

Rattus norvegicus [15] = experiment: Hypocholesterolemic activity in rat assessed as [14C]cholesterol level in feces at 10 mg/kg/day administered for 1 week measured after 22 hrs on day 7 by scintillation counting analysis (reference value: 15.50 +/- 5.24%); assay type: functional; outline: as §1
Rattus norvegicus [16] = experiment: Effect on body weight in rat at 10 mg/kg/day administered for 16 days measured on day 7 (reference value: 173 +/- 12 gms); assay type: ADME, organism-based; conditions: in vivo, 384 h; outline: as §4
Rattus norvegicus [17] = experiment: Hypocholesterolemic activity in Sprague-Dawley rat assessed as serum cholesterol level at 5 mg/kg/day, po administered via intubation measured on day 10 by Liebermann-Burchard reaction (reference value: 100 +/- 7%); assay type: functional
Rattus norvegicus [18] = experiment: Effect on testes weight in rat at 50 mg/kg/day administered for 16 days measured 24 hrs after last drug dosage relative to total body weight (reference value: 1.08 +/- 0.08%); assay type: ADME, organism-based, Testis; conditions: in vivo
Rattus norvegicus [19] = experiment: Hypocholesterolemic activity in rat assessed as [14C]palmitic acid level in kidney at 10 mg/kg/day administered for 1 week measured after 22 hrs on day 7 by scintillation counting analysis (reference value: 0.68 +/- 0.16%); assay type: functional; outline: as §2
Rattus norvegicus [20] = experiment: Hypocholesterolemic activity in Sprague-Dawley rat assessed as serum cholesterol level at 5 mg/kg/day, po administered via intubation measured on day 16 by Liebermann-Burchard reaction (reference value: 100 +/- 8%); assay type: functional
Rattus norvegicus [21] = experiment: Effect on liver weight in rat at 5 mg/kg/day administered for 16 days measured 24 hrs after last drug dosage relative to total body weight (reference value: 4.22 +/- 0.29%); assay type: ADME, organism-based; conditions: in vivo
Rattus norvegicus [22] = experiment: Hypocholesterolemic activity in rat assessed as [14C]cholesterol level in lung at 10 mg/kg/day administered for 1 week measured after 22 hrs on day 7 by scintillation counting analysis (reference value: 1.99 +/- 1.18%); assay type: functional; outline: as §1
Rattus norvegicus [23] = experiment: Hypocholesterolemic activity in rat assessed as [14C]cholesterol recover at 10 mg/kg/day administered for 1 week measured after 22 hrs on day 7 by scintillation counting analysis (reference value: 99.11%); assay type: functional; outline: as §1
Rattus norvegicus [24] = experiment: Effect on kidney weight in rat at 1 mg/kg/day administered for 16 days measured 24 hrs after last drug dosage relative to total body weight (reference value: 0.92 +/- 0.04%); assay type: ADME, organism-based; conditions: in vivo
Rattus norvegicus [25] = experiment: Effect on vesicular gland weight in rat at 5 mg/kg/day administered for 16 days measured 24 hrs after last drug dosage relative to total body weight (reference value: 0.10 +/- 0.04%); assay type: ADME, organism-based; conditions: in vivo
Rattus norvegicus [26] = experiment: Hypocholesterolemic activity in Sprague-Dawley rat assessed as serum cholesterol level at 1 mg/kg/day, po administered via intubation measured on day 10 by Liebermann-Burchard reaction (reference value: 100 +/- 7%); assay type: functional
Rattus norvegicus [27] = experiment: Hypocholesterolemic activity in rat assessed as [14C]palmitic acid level in spleen at 10 mg/kg/day administered for 1 week measured after 22 hrs on day 7 by scintillation counting analysis (reference value: 0.46 +/- 0.24%); assay type: functional; outline: as §2

**Q.** Which Activity (Rattus norvegicus [1]) does the source give for `Cc1ccc(OCC(=O)COc2ccc(C)cc2)cc1` here?
**A.** Its Activity is 22.19%.

**Q.** What about the Activity (Rattus norvegicus [2]) of the same compound?
**A.** Its Activity is 0.16%.

**Q.** What about the Activity (Rattus norvegicus [3]) of the same compound?
**A.** Its Activity is 0.016%.

**Q.** What about the Activity (Rattus norvegicus [4]) of the same compound?
**A.** The Activity was 50%.

**Q.** What about the Activity (Rattus norvegicus [5]) of the same compound?
**A.** Its Activity is 24%.

**Q.** And the Activity (Rattus norvegicus [6])?
**A.** The Activity was 0.6%.

**Q.** What about the Activity (Rattus norvegicus [7]) of the same compound?
**A.** The Activity was 0.08%.

**Q.** What about the Activity (Rattus norvegicus [8]) of the same compound?
**A.** The Activity was 9.91%.

**Q.** What about the Activity (Rattus norvegicus [9]) of the same compound?
**A.** Its Activity is 6.05%.

**Q.** And the Activity (Rattus norvegicus [10])?
**A.** The Activity was 18.9 g.

**Q.** And the Activity (Rattus norvegicus [11])?
**A.** The Activity was 1.86%.

**Q.** And the Activity (Rattus norvegicus [12])?
**A.** The Activity was 19.2 g.

**Q.** What about the Activity (Rattus norvegicus [13]) of the same compound?
**A.** The Activity was 0.71%.

**Q.** And the Activity (Rattus norvegicus [14])?
**A.** The Activity was 168 g.

**Q.** What about the Activity (Rattus norvegicus [15]) of the same compound?
**A.** Its Activity is 22.1%.

**Q.** And the Activity (Rattus norvegicus [16])?
**A.** The Activity was 164 g.

**Q.** And the Activity (Rattus norvegicus [17])?
**A.** The Activity was 58%.

**Q.** And the Activity (Rattus norvegicus [18])?
**A.** The Activity was 1.19%.

**Q.** What about the Activity (Rattus norvegicus [19]) of the same compound?
**A.** The Activity was 0.94%.

**Q.** And the Activity (Rattus norvegicus [20])?
**A.** The Activity was 56%.

**Q.** And the Activity (Rattus norvegicus [21])?
**A.** The Activity was 4.31%.

**Q.** What about the Activity (Rattus norvegicus [22]) of the same compound?
**A.** Its Activity is 2.45%.

**Q.** What about the Activity (Rattus norvegicus [23]) of the same compound?
**A.** Its Activity is 99.94%.

**Q.** And the Activity (Rattus norvegicus [24])?
**A.** The Activity was 0.79%.

**Q.** What about the Activity (Rattus norvegicus [25]) of the same compound?
**A.** Its Activity is 0.13%.

**Q.** What about the Activity (Rattus norvegicus [26]) of the same compound?
**A.** The Activity was 71%.

**Q.** And the Activity (Rattus norvegicus [27])?
**A.** Its Activity is 0.37%.
